Measured values: ChEMBL document CHEMBL5532688, “Carltonine-derived compounds for targeted butyrylcholinesterase inhibition” (RSC Med Chem, 2024)
Activity calls are given as the source filed them. No cut-off for these calls is given here.

Tests used:
Acetylcholinesterase [1] = molecular target: T1, Acetylcholinesterase (Homo sapiens, UniProt P22303); assay: Inhibition of human AChE using acetylthiocholine iodide as substrate at 10 uM incubated for 1 mins by spectrophotometric Ellman's method
How it was run: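 Recombinant human AChE, modified Ellman assay; compound in DMSO (single 10 μM screen) preincubated 5 min with enzyme and 5 mM DTNB in pH 7.4 phosphate buffer. […] Triplicate.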

Cholinesterase [2] = molecular target: T2, Cholinesterase (Homo sapiens, UniProt P06276); assay: Inhibition of human BChE using butyrylthiocholine iodide as substrate incubated for 1 mins by spectrophotometric Ellman's method
Cholinesterase [3] = molecular target: T2, Cholinesterase; assay: Reversible binding affinity to human BChE using butyrylthiocholine iodide as substrate assessed as reduction in Vmax at 0.445 to 1.400 micromol/L preincubated for 5 min followed by substrate addition and measured after 1 mins by Lineweaver-Burk plot analysis; settings: dose 0.445-1.4 µmol/L, time 6.0 min
How it was run: (§1)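 Recombinant human BChE at final activity 0.002 U/μL in phosphate buffer. […] Km, Vmax, Ki and Ki' came from nonlinear regression of velocity curves. Lineweaver–Burk plots were drawn by linear regression.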

Cholinesterase [4] = molecular target: T2, Cholinesterase; assay: Reversible binding affinity to human BChE using butyrylthiocholine iodide as substrate assessed as reduction in Km at 0.445 to 1.400 micromol/L preincubated for 5 min followed by substrate addition and measured after 1 mins by Lineweaver-Burk plot analysis; settings: dose 0.445-1.4 µmol/L, time 6.0 min; how it was run: as §1
Acetylcholinesterase [5] = molecular target: T1, Acetylcholinesterase; assay: Inhibition of human AChE using acetylthiocholine iodide as substrate incubated for 1 mins by spectrophotometric Ellman's method
How it was run: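 Modified Ellman assay on recombinant human AChE (acetylthiocholine) or human BChE (butyrylthiocholine). Enzyme, 5 mM DTNB and DMSO compound dilutions at several concentrations preincubated 5 min in pH 7.4 phosphate buffer. Reaction started with 10 mM substrate, ΔA read at 412 nm for 1 min. IC50 is the mean ± SEM of three independent runs, each in triplicate.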

T1 sequence (P22303 whole entry): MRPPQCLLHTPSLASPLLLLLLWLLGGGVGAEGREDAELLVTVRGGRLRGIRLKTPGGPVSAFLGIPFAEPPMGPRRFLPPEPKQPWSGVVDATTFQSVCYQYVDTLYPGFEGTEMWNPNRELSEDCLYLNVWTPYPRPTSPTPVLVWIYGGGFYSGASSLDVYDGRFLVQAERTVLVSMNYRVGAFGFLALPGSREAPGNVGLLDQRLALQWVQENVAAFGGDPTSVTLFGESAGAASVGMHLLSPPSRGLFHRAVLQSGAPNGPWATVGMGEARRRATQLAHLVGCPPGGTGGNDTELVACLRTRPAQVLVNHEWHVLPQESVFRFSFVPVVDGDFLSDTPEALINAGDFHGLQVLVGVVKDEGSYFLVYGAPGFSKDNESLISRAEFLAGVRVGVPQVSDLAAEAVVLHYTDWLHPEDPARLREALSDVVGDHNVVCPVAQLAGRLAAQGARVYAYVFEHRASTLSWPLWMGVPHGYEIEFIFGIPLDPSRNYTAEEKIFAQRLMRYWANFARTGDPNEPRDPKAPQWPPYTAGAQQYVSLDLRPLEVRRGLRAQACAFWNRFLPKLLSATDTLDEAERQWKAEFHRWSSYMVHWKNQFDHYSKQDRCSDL
T2 sequence (P06276 whole entry): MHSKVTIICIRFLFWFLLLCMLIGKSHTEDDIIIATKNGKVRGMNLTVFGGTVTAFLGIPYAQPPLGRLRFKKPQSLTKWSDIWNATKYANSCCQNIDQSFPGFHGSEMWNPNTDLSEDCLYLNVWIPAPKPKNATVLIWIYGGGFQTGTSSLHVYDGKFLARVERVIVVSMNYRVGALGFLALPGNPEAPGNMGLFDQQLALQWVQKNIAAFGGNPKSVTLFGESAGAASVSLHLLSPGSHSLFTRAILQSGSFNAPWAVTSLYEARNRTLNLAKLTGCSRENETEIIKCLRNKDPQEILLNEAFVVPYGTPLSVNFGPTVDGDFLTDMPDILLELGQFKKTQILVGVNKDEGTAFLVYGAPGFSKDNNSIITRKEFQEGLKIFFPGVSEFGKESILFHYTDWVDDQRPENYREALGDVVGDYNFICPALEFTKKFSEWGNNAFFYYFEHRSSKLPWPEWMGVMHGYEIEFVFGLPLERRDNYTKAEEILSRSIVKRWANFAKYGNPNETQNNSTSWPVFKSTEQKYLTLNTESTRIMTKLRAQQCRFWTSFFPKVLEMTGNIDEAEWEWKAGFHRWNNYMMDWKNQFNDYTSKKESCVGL

CCCN(Cc1ccc(OCc2ccccc2)cc1)C(C)CCc1ccccc1 (stereo not given)
inhibition (Acetylcholinesterase [1]): inactive

CCN(CCCc1ccccc1)Cc1cccc(OCc2ccccc2)c1
inhibition (Acetylcholinesterase [1]): inactive

C=CCN(Cc1ccccc1)Cc1cccc(OCc2ccccc2)c1
inhibition (Acetylcholinesterase [1]): inactive

CCN(CCc1ccccc1)Cc1cccc(OCc2ccccc2)c1
inhibition (Acetylcholinesterase [1]): inactive

c1ccc(CCNCc2ccc(OCc3ccccc3)cc2)cc1
inhibition (Acetylcholinesterase [1]): inactive

CCCN(CCCc1ccccc1)Cc1cccc(OCc2ccccc2)c1
inhibition (Acetylcholinesterase [1]): inactive

Clc1ccc(CCNCc2ccc(OCc3ccccc3)cc2)cc1
inhibition (Acetylcholinesterase [1]): inactive

CCCN(CCCc1ccccc1)Cc1ccc(OCc2ccccc2)cc1
inhibition (Acetylcholinesterase [1]): inactive

C=CCOc1ccc(CCNCc2cccc(OCc3ccccc3)c2)cc1
inhibition (Acetylcholinesterase [1]): inactive

COc1ccc(CNCc2cccc(OCc3ccccc3)c2)cc1OC
inhibition (Acetylcholinesterase [1]): inactive

COc1cccc(CCNCc2ccc(OCc3ccccc3)cc2)c1
inhibition (Acetylcholinesterase [1]): inactive

COc1ccccc1CCNCc1cccc(OCc2ccccc2)c1
inhibition (Acetylcholinesterase [1]): inactive

Oc1ccc(CCNCc2ccc(OCc3ccccc3)cc2)cc1
inhibition (Acetylcholinesterase [1]): inactive

Clc1cccc(NCc2cccc(OCc3ccccc3)c2)c1
inhibition (Acetylcholinesterase [1]): inactive

C=CCOc1ccc(CCN(CC=C)Cc2cccc(OCc3ccccc3)c2)cc1
inhibition (Acetylcholinesterase [1]): inactive

CC(CNCc1ccc(OCc2ccccc2)cc1)c1ccccc1 (stereo not given)
inhibition (Acetylcholinesterase [1]): inactive

CC(CNCc1cccc(OCc2ccccc2)c1)c1ccccc1 (stereo not given)
inhibition (Acetylcholinesterase [1]): inactive

COc1ccc(CCNCc2ccc(OCc3ccccc3)cc2)cc1
inhibition (Acetylcholinesterase [1]): inactive

C=CCN(CCc1ccccc1)Cc1cccc(OCc2ccccc2)c1
inhibition (Acetylcholinesterase [1]): inactive

c1ccc(CCCCNCc2ccc(OCc3ccccc3)cc2)cc1
inhibition (Acetylcholinesterase [1]): inactive

CC(CCc1ccccc1)NCc1ccc(OCc2ccccc2)cc1 (stereo not given)
inhibition (Acetylcholinesterase [1]): inactive

c1ccc(CCCNCc2cccc(OCc3ccccc3)c2)cc1
inhibition (Acetylcholinesterase [1]): inactive

C=CCOc1ccc(CCN(CC=C)Cc2ccc(OCc3ccccc3)c(OC)c2)cc1
IC50 (Cholinesterase [2]): > 10 µM

CCN(Cc1ccccc1)Cc1cccc(OCc2ccccc2)c1
inhibition (Acetylcholinesterase [1]): inactive

c1ccc(COc2ccc(CNCCc3ccccn3)cc2)cc1
inhibition (Acetylcholinesterase [1]): inactive

c1ccc(COc2ccc(CNCc3ccccn3)cc2)cc1
inhibition (Acetylcholinesterase [1]): inactive

COc1cccc(CCNCc2cccc(OCc3ccccc3)c2)c1
inhibition (Acetylcholinesterase [1]): inactive

CCCN(CCc1ccc(O)cc1)Cc1ccc(OCc2ccccc2)cc1
Activity (Cholinesterase [3]): Active | Activity (Cholinesterase [4]): Active | inhibition (Acetylcholinesterase [1]): inactive

c1ccc(CCNCc2cccc(OCc3ccccc3)c2)cc1
inhibition (Acetylcholinesterase [1]): inactive

COc1ccc(CCNCc2cccc(OCc3ccccc3)c2)cc1
inhibition (Acetylcholinesterase [1]): inactive

c1ccc(CNCc2cccc(OCc3ccccc3)c2)cc1
inhibition (Acetylcholinesterase [1]): inactive

CCCN(Cc1ccccc1)Cc1ccc(OCc2ccccc2)cc1
inhibition (Acetylcholinesterase [1]): inactive

CCCOc1ccc(CCN(CCC)Cc2ccc(OCc3ccccc3)cc2)cc1
inhibition (Acetylcholinesterase [1]): inactive

CCCN(CCc1ccccc1)Cc1cccc(OCc2ccccc2)c1
inhibition (Acetylcholinesterase [1]): inactive

CCN(Cc1ccc(OCc2ccccc2)cc1)C(C)CCc1ccccc1 (stereo not given)
inhibition (Acetylcholinesterase [1]): inactive

C=CCN(CCc1ccc(O)cc1)Cc1cccc(OCc2ccccc2)c1
inhibition (Acetylcholinesterase [1]): inactive

COc1ccccc1CCNCc1ccc(OCc2ccccc2)cc1
inhibition (Acetylcholinesterase [1]): inactive

CN(CCc1ccc(O)cc1)Cc1cc2c(cc1-c1cccc3c1N(C)CC3)OCO2
IC50 (Acetylcholinesterase [5]): > 100 µM

CCN(Cc1ccccc1)Cc1ccc(OCc2ccccc2)cc1
inhibition (Acetylcholinesterase [1]): inactive

C=CCN(CCCc1ccccc1)Cc1cccc(OCc2ccccc2)c1
inhibition (Acetylcholinesterase [1]): inactive

c1ccc(CCCNCc2ccc(OCc3ccccc3)cc2)cc1
inhibition (Acetylcholinesterase [1]): inactive

Oc1ccc(CCNCc2cccc(OCc3ccccc3)c2)cc1
inhibition (Acetylcholinesterase [1]): inactive

c1ccc(CNCc2ccc(OCc3ccccc3)cc2)cc1
inhibition (Acetylcholinesterase [1]): inactive
